The results in this text go back to ChEMBL document CHEMBL3407437, “Antibacterial drug leads: DNA and enzyme multitargeting” (J Med Chem, 2015).

Values after ≈ are worked out from the molar mass of the structure shown.

Assay [1] is described as follows: Inhibition of Escherichia coli UPPS using FPP/IPP as substrate by spectrophotometry.
In a further assay the test system is Escherichia coli. Put plainly: Antimicrobial activity against Escherichia coli K-12 after 3 hrs by broth microdilution method. In kind it is functional, organism-based. To be noted: K-12, 3 h.
A short description of assay [2]: Inhibition of Staphylococcus aureus UPPS using FPP/IPP as substrate by spectrophotometry. In short, it runs like this:
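Continuous spectrophotometric assay following UPPS-catalysed condensation of FPP with IPP. IC50 from fit of inhibition data to rectangular hyperbolic dose-response function.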

Assay [3] concerns Staphylococcus aureus. Put plainly: Antimicrobial activity against Staphylococcus aureus Newman after 9 hrs by spectrophotometry. In kind it is functional, organism-based.
Assay [4] is described as follows: Binding affinity to DNA dodecamer complex (CGCGAATTCGCG)2 (unknown origin) assessed as change in melting temperature by differential scanning calorimetry.
Assay [5] can be described thus: Inhibition of Staphylococcus aureus UPPS. In short, it runs like this: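 Continuous spectrophotometric assay following UPPS-catalysed condensation of FPP with IPP. Reaction contained 400 µM MESG, 25 µM IPP, 2.5 µM FPP, […] pH 7.5, 0.01% Triton X-100 and 1 mM MgCl2. IC50 from fit of inhibition data to rectangular hyperbolic dose-response function.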
Assay [6] deals with Staphylococcus aureus. Briefly: Antimicrobial activity against Staphylococcus aureus. The assay is classed as functional.
The nature of assay [7]: Inhibition of FPPS (unknown origin).
The test system of assay [8] is Staphylococcus aureus. Briefly: Antimicrobial activity against Staphylococcus aureus assessed as fractional Inhibitory concentration index. The assay is classed as functional.

Take `S=C(Nc1cccc(C2=NCCN2)c1)c1ccc(-c2ccc(C(=S)Nc3cccc(C4=NCCN4)c3)cc2)cc1`: the 50% inhibitory concentration (IC50) was 9.2 µM in assay [1] and 3.5 µM in [2]. Moreover, the EC50 was 58 µM in the assay with Escherichia coli and 3 µM in the assay on Staphylococcus aureus [3]. Moreover, the ΔTm in [4] worked out at 7.1 °C.
The matching figures for `Cn1cc(NC(=O)c2cc(NC(=O)CNC(=N)N)cn2C)cc1C(=O)NCCC(=N)N` [NETROPSIN]: 1400 µM, 1000 µM, 570 µM, 11 µM and 16 °C.
In the same order, the values of `c1cc2cc(-c3ccc(-c4cc5ccc(C6=NCCN6)cc5[nH]4)cc3)[nH]c2cc1C1=NCCN1` are 0.36 µM, 1.7 µM, 0.33 µM, 0.029 µM and 16 °C.
In the same order, the values of `OC[C@H]1O[C@@H](Oc2cccc(C#Cc3ccc(C#Cc4cccc(C5=NCCN5)c4)cc3)c2)[C@H](O)[C@@H](O)[C@@H]1O` are 14 µM, 5.6 µM, 900 µM, 380 µM and -1.2 °C.
Turning to `COc1cccc(NC(=O)c2ccc(-c3ccc(C(=O)Nc4cccc(C5=NCCN5)c4)cc3)cc2)c1`, the values for the half-maximal inhibitory concentration (IC50) in assay [1] and in [2] were 9.4 µM and 2.1 µM, respectively. Further, the half-maximal effective concentration (EC50) is 570 µM with Escherichia coli and 7.7 µM with Staphylococcus aureus [3]. In addition, the ΔTm in [4] turned out to be 5.2 °C.
The matching figures for `CCCCCCOc1cccc(NC(=O)c2ccc(-c3ccc(C(=O)Nc4cccc(C5=NCCN5)c4)cc3)cc2)c1`: 25 µM, 8.9 µM, more than 1500 µM, 280 µM and 0.7 °C.
As for `O=C(Nc1cccc(Oc2ccccc2)c1)c1ccc(-c2ccc(C(=O)Nc3cccc(C4=NCCN4)c3)cc2)cc1`, the half-inhibitory concentration (IC50) in assay [1] was found to be 11 µM; in assay [2], 5.7 µM. For the same compound, the EC50 with Escherichia coli is more than 1500 µM; in the assay with Staphylococcus aureus [3] it was 10 µM. For the same compound, the ΔTm in assay [4] amounted to 0.6 °C.
For the compound `c1cc2cc(-c3ccc(-c4cc5ccc(C6=NCCCN6)cc5[nH]4)cc3)[nH]c2cc1C1=NCCCN1`, the half-inhibitory concentration (IC50) came out at 0.68 µM in assay [1] and 0.47 µM in [2]. Besides, the half-maximal effective concentration (EC50) was 0.24 µM with Escherichia coli and 0.028 µM with Staphylococcus aureus [3]. Besides, the ΔTm in assay [4] amounted to 24 °C.
The matching figures for `N=C(N)c1ccc(OCCCCCOc2ccc(C(=N)N)cc2)cc1` [PENTAMIDINE]: 400 µM, 240 µM, 12 µM, 4.2 µM and 2.7 °C.
Turning to `O=C(Nc1cccc(C2=NCCCN2)c1)c1ccc(-c2ccc(C(=O)Nc3cccc(C4=NCCCN4)c3)cc2)cc1`, the results for the IC50 in [1] and in assay [2] were 5.5 µM and 4.5 µM, respectively. Also, the values for the half-maximal effective concentration (EC50) with Escherichia coli and in the assay with Staphylococcus aureus [3] were 0.66 µM and 0.23 µM, respectively. In addition, the thermal shift (ΔTm) in assay [4] was determined as 10 °C.
In the same order, the values of `O=P(O)(O)C(O)(Cc1cccc(-c2cccc(NS(=O)(=O)c3cccc(S(=O)(=O)Nc4cccc(-c5cccc(CC(O)(P(=O)(O)O)P(=O)(O)O)c5)c4)c3)c2)c1)P(=O)(O)O` are 0.36 µM, 0.39 µM, more than 1500 µM, 100 µM and -1 °C.
As for `O=C(Nc1cccc(C2=NCCN2)c1)c1ccc(-c2ccc(C(=O)Nc3cccc(C4=NCCN4)c3)cc2)cc1`, the IC50 in [5] amounted to 100 nM; in assay [7], 2000 nM. Besides, in the assay on Staphylococcus aureus [6], the lowest concentration to inhibit growth (MIC) was 0.25 µg/mL (≈ 0.473 µM). Besides, in the assay on Staphylococcus aureus [8], the “fractional inhibitory concentration index (FICI)” value is 0.25. Besides, the ΔTm in [4] is 11 °C.
Consider `O=C(Nc1ccc(C2=NCCN2)cc1)c1ccc(C(=O)Nc2ccc(C3=NCCN3)cc2)c([N+](=O)[O-])c1`, for which the IC50 was found to be 4.8 µM in [1] and 4.9 µM in assay [2]. For the same compound, the EC50 with Escherichia coli is 14 µM; with Staphylococcus aureus [3] it was 28 µM. Also, in [4], the ΔTm was 3.9 °C.
The matching figures for `NCCc1cc(Br)cc(C#Cc2cccc(C#Cc3cc(Br)cc(CCN)c3)c2)c1`: 6.1 µM, 1.4 µM, 0.97 µM, 7.6 µM and -0.1 °C.
Turning to `O=C(Nc1cccc(O[C@@H]2O[C@H](CO)[C@@H](O)[C@H](O)[C@H]2O)c1)c1ccc(-c2ccc(C(=O)Nc3cccc(C4=NCCN4)c3)cc2)cc1`, the results for the concentration for half-maximal inhibition (IC50) in [1] and in assay [2] were 380 µM and 530 µM, respectively. For the same compound, the concentration giving a half-maximal response (EC50) was more than 1500 µM in the assay on Escherichia coli and 570 µM in the assay with Staphylococcus aureus [3]. Further, the ΔTm in assay [4] was 5.8 °C.
In the same order, the values of `C(=C\c1cc2ccc(C3=NCCN3)cc2[nH]1)/c1cc2ccc(C3=NCCN3)cc2[nH]1` are 12 µM, 5.1 µM, 1.2 µM, 0.11 µM and 20 °C.
